Series [1] relates to Mycobacterium avium. Briefly: Antimycobacterial activity against pyrazinamide-resistant Mycobacterium avium CNCTC My 80/72 after 5 days by microplate alamar blue assay. The format is functional. Conditions: CNCTC My 80/72, 120 h. The method, boiled down:
(§1)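 Microplate alamar blue assay run at pH 5.6, using conditions optimized for pyrazinamide. Strains came from the Czech National Collection of Type Cultures. MIC was read in µg/mL and converted to µM using molecular weight.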
(In general: Alamar Blue is a resazurin reagent that responds to reducing activity.)

The test system of series [2] is Enterococcus sp. Briefly: Antibacterial activity against Enterococcus sp. J 14365/08 after 24 to 48 hrs by microdilution broth method. The series is classed as functional, organism-based. Put shortly: (§2)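 Antibacterial screen with compound concentrations up to a highest level of 500 µM. Results expressed as MIC in µM.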
A general note: In broth dilution the organism is exposed to a series of concentrations in liquid medium.

Series [3] concerns Escherichia coli. In words: Antibacterial activity against Escherichia coli CCM 4517 after 24 to 48 hrs by microdilution broth method. The series is classed as functional, organism-based. The method, boiled down: as §2
In series [4] the test system is Staphylococcus epidermidis. Briefly: Antibacterial activity against Staphylococcus epidermidis H 6966/08 after 48 hrs by microdilution broth method. The series is classed as functional. The method, boiled down: as §2
Series [5] concerns Staphylococcus epidermidis. Briefly: Antibacterial activity against methicillin-resistant Staphylococcus epidermidis H 5996/08 after 24 to 48 hrs by microdilution broth method. The series is classed as functional, organism-based.
Series [6] relates to Trichosporon asahii. In words: Antifungal activity against Trichosporon asahii 1188 after 72 to 120 hrs by microdilution broth method. The series is classed as functional, organism-based.
In series [7] the test system is Pichia kudriavzevii. In words: Antifungal activity against Candida krusei E28 after 72 to 120 hrs by microdilution broth method. The series is classed as functional, organism-based.
Series [8] can be described thus: Lipophilicity, log K of the compound by HPLC analysis. The series is classed as physicochemical.
Series [9] has as its system Nakaseomyces glabratus. In words: Antifungal activity against Candida glabrata 20/I after 72 to 120 hrs by microdilution broth method. The format is functional, organism-based.
For series [10], the system named is Candida tropicalis. Briefly: Antifungal activity against Candida tropicalis 156 after 72 to 120 hrs by microdilution broth method. The series is classed as functional, organism-based.
In series [11] the test system is Staphylococcus epidermidis. Briefly: Antibacterial activity against Staphylococcus epidermidis H 6966/08 up to 500 uM after 24 to 48 hrs by microdilution broth method. The series is classed as functional, organism-based. The method, boiled down: as §2
The subject of series [12] is Mycobacterium kansasii. Briefly: Antimycobacterial activity against pyrazinamide-resistant Mycobacterium kansasii CNCTC My 235/80 after 5 days by microplate alamar blue assay. The series is classed as functional. Particulars: CNCTC My 235/80, 120 h. Put shortly:
as §1

Series [13] concerns Klebsiella pneumoniae. In words: Antibacterial activity against Klebsiella pneumoniae D 11750/08 after 24 to 48 hrs by microdilution broth method. The series is classed as functional, organism-based. The method, boiled down: as §2
The test system of series [14] is Klebsiella pneumoniae. Briefly: Antibacterial activity against ESBL positive Klebsiella pneumoniae J 14368/08 after 24 to 48 hrs by microdilution broth method. The format is functional, organism-based. Put shortly: as §2
Series [15] concerns Mycobacterium tuberculosis. In words: Antimycobacterial activity against Mycobacterium tuberculosis H37Rv CNCTC My 331/88 after 5 days by microplate alamar blue assay. The series is classed as functional. Particulars: H37Rv CNCTC My 331/88, 120 h. Put shortly: as §1
The subject of series [16] is Candida albicans. In words: Antifungal activity against Candida albicans ATCC 44859 after 72 to 120 hrs by microdilution broth method. The series is classed as functional, organism-based.
Series [17] concerns Lichtheimia corymbifera. In words: Antifungal activity against Absidia corymbifera 272 after 72 to 120 hrs by microdilution broth method. The series is classed as functional, organism-based.
For series [18], the system named is Trichophyton mentagrophytes. In words: Antifungal activity against Trichophyton mentagrophytes after 72 to 120 hrs by microdilution broth method. The format is functional, organism-based.
Series [19] concerns Mycobacterium avium. Briefly: Antimycobacterial activity against pyrazinamide-resistant Mycobacterium avium CNCTC My 152/73 after 5 days by microplate alamar blue assay. The format is functional. Particulars: CNCTC My 152/73, 120 h. Put shortly:
as §1

Series [20] relates to Aspergillus fumigatus. In words: Antifungal activity against Aspergillus fumigatus 231 after 72 to 120 hrs by microdilution broth method. The format is functional, organism-based.
Series [21] concerns Staphylococcus aureus. Briefly: Antibacterial activity against Staphylococcus aureus CCM 4516/08 after 24 to 48 hrs by microdilution broth method. The series is classed as functional, organism-based. Put shortly:
as §2

A short description of series [22]: Selectivity index, ratio of IC50 for human HepG2 cells to MIC for Mycobacterium tuberculosis H37Rv CNCTC My 331/88. The format is toxicity, cell-based. Conditions: read-out: Selectivity Index. The method, boiled down: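 HepG2 human liver cell viability was measured by a colorimetric tetrazolium-reduction assay, and IC50 was derived from the toxicity curves. MIC against M. tuberculosis H37Rv came from the alamar blue microplate assay at pH 5.6. SI = IC50/MIC, both in molar units.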

Series [23] relates to Trichophyton mentagrophytes. Briefly: Antifungal activity against Trichophyton mentagrophytes 445 after 72 to 120 hrs by microdilution broth method. The series is classed as functional, organism-based.
The subject of series [24] is Pseudomonas aeruginosa. In words: Antibacterial activity against Pseudomonas aeruginosa CCM 1961 after 24 to 48 hrs by microdilution broth method. The series is classed as functional, organism-based. The method, boiled down: as §2
In series [25] the test system is HepG2. Briefly: Cytotoxicity against human HepG2 cells after 24 hrs. The format is cell-based. Particulars: HepG2, 24 h. Put shortly: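 HepG2 human liver cells; loss of viability measured by a colorimetric tetrazolium-reduction assay. IC50 derived from the toxicity curves. Where limited solubility in the culture medium capped the tested concentration, only an estimate of the toxic concentration was given.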

Calls of active or inactive are those of the source. No cut-off for these calls is given here. A value given as a limit tells only on which side of the number the result lay.

In general, MIC refers to the lowest concentration that inhibits growth of the organism. For orientation: IC50 means the concentration that inhibits the measured activity by half. Higher therefore signals a need for much substance. For `CCCCCCCNc1cnc(C(N)=O)cn1`, the MIC was above 100 mg/L in series [1], 53 µM in [12], 53 µM in series [15] and above 100 mg/L in series [19]. For the same compound, the result in [2], in [3], in series [4], in [5], in series [6] and in [7] was inactive. Also, the result in series [9], in [10], in series [11], in [13], in series [14] and in series [16] was inactive. Also, the outcome in series [17], in series [18], in series [20], in [21], in series [23] and in series [24] was inactive. Moreover, the “log K” value in series [8] worked out at 0.4658. The selectivity ratio in [22] was above 4.7. Moreover, the IC50 in series [25] is above 250 µM.

For the compound `CCCCCCCCNc1cnc(C(N)=O)cn1`, the MIC is above 100 mg/L in series [1], 25 µM in series [12], 25 µM in series [15] and above 100 mg/L in series [19]. Further, the outcome in series [2], in series [3], in series [4], in series [5], in series [6] and in series [7] was inactive. For the same compound, the outcome in series [9], in [10], in [11], in series [13], in series [14] and in series [16] was inactive. In addition, the result in [17], in [18], in series [20], in [21], in series [23] and in [24] was inactive. Also, the “log K” value in series [8] is on record as 0.693. Moreover, the selectivity ratio in [22] is above 10. The IC50 in [25] is above 250 µM.

Regarding `NC(=O)c1cnccn1` [PYRAZINAMIDE], the minimal inhibitory concentration (MIC) in series [1] is above 100 mg/L; in series [12] it was above 100 mg/L; in [15] it was 102 µM; in series [19], above 100 mg/L. The “log K” value in series [8] is -0.6872. Also, the selectivity ratio in series [22] was above 98.1. The IC50 in series [25] is above 10000 µM.

On to `NC(=O)c1cncc(N)n1`, for which the MIC in series [1], in series [12], in series [15] and in [19] was above 100 mg/L each time. In addition, the result in [2], in series [3], in series [4], in series [5], in series [6] and in [7] was inactive. In addition, the outcome in series [9], in series [10], in series [11], in series [13], in [14] and in series [16] was inactive. Also, the outcome in [17], in series [18], in series [20], in series [21], in [23] and in [24] was inactive. Further, the “log K” value in series [8] is recorded as -0.7814.

`CNc1cnc(C(N)=O)cn1`: the MIC in [1], in series [12], in series [15] and in series [19] was above 100 mg/L in each case. For the same compound, the outcome in [2], in series [3], in series [4], in series [5], in [6] and in [7] was inactive. For the same compound, the outcome in series [9], in series [10], in series [11], in [13], in series [14] and in series [16] was inactive. The outcome in series [17], in series [18], in series [20], in series [21], in [23] and in series [24] was inactive. Further, the “log K” value in [8] was -0.6878.

For the compound `NC(=O)c1cnc(NCCCc2ccccc2)cn1`, the MIC in series [1] is above 100 mg/L; in series [12], 100 mg/L; in series [15], 98 µM; in series [19], above 100 mg/L. The outcome in series [2], in [3], in [4], in series [5], in series [6] and in [7] was inactive. Further, the result in [9], in series [10], in series [11], in series [13], in [14] and in series [16] was inactive. The result in [17], in series [18], in series [20], in series [21], in series [23] and in [24] was inactive. Besides, the “log K” value in [8] was 0.1408.

Turning to `CCCCNc1cncc(C(N)=O)n1`, the MIC in series [1] is above 100 mg/L; in series [12], above 100 mg/L; in series [15] it was 100 mg/L; in series [19], above 100 mg/L. Further, the outcome in [2], in series [3], in [4], in series [5], in series [6] and in series [7] was inactive. The outcome in series [9], in [10], in series [11], in series [13], in series [14] and in series [16] was inactive. In addition, the outcome in series [17], in series [18], in [20], in series [21], in series [23] and in series [24] was inactive. Moreover, in series [8], the “log K” value was -0.2162.

The record behind these values is ChEMBL document CHEMBL3102810, “Alkylamino derivatives of pyrazinamide: synthesis and antimycobacterial evaluation” (Bioorg Med Chem Lett, 2014).
